Measurements published in ChEMBL document CHEMBL1132580, “Syntheses and biological activities of rebeccamycin analogues. Introduction of a halogenoacetyl substituent” (J Med Chem, 1999).
Values after ≈ are worked out from the molar mass of the structure shown. Active and inactive are the calls of the source. No cut-off for these calls is given here.

Columns and labels:
Bacillus cereus [1] = experiment: Minimum inhibitory concentration against gram-positive Bacillus cereus; format: functional
Method in brief: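 Broth dilution in Mueller–Hinton broth pH 7.4 against B. cereus ATCC 14579. Compounds were diluted in DMSO across 12 tubes spanning 100 to 0.05 μg/mL. Read after 24 h at 27 °C.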

Bacillus cereus [2] = experiment: Antimicrobial activity against gram-positive Bacillus cereusATCC 14579 was determined by antibiogram test.+/- means growth inhibition zone was 6-7 mm.; format: functional, organism-based; settings: ATCC 14579
Method in brief: (§1)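 Paper-disk diffusion (6 mm disks, 300 μg drug per disk from DMSO solution) on Mueller-Hinton agar against B. cereus ATCC 14579. Inhibition zones were scored after 24 h at 27 °C.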

CEM-SS [3] = experiment: Anti-HIV-1 activity in CEM-SS cells was measured by the quantification of the reverse transcriptase activity, associated with the virus particles released from HIV-1 infected cells in the culture medium.; format: functional, cell-based; settings: Homo sapiens
Method in brief: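 CEM-SS cells in RPMI 1640 with 10% FBS at 37 °C, 5% CO2 were infected with HIV-1 Lai (100 TCID50). After 30 min adsorption the cells were washed and resuspended at 10⁵ cells/mL with a range of compound concentrations. Virus production was measured as reverse transcriptase activity after 5 days. IC50 was taken from a median effect plot of dose–effect data.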

Nucleic Acid = experiment: Variation in melting temperature (delta Tm) of helix-to-coil transition of DNA was reported.; format: nucleic-acid assay
Method in brief: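 A260 was followed over 20–100 °C at 1 °C/min using 20 μM calf thymus DNA with or without drug (10 μM) in BPE buffer pH 7.1 (6 mM Na2HPO4, 2 mM NaH2PO4, 1 mM EDTA). Tm was taken as the midpoint of the hyperchromic transition from the first-derivative plot.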

P388 [4] = experiment: Cytotoxicity against P388 leukemia cells; format: functional, cell-based; settings: Mus musculus
Method in brief: (§2)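 Murine P388 (camptothecin-sensitive) and P388/CPT5 (camptothecin-resistant, mutant top1) leukemia cells were exposed to a range of drug concentrations for 96 h at 37 °C. Viability was read by neutral red staining. IC50 is the concentration inhibiting growth by 50%.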

P388 [5] = experiment: Cytotoxicity against P388/CPT5 leukemia cells.; format: functional, cell-based; settings: Mus musculus; method in brief: as §2
Protein kinase C (PKC) [6] = experiment: (§3) Inhibition of protein kinase C (PKC); format: protein assay
Method in brief: (§4)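 PKC-α activity was assayed with protamine sulfate as substrate. IC50 values were determined.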

[7] = Selectivity Index (SI) refers to the ratio of the anti HIV activities CC50/IC50 in HIV-1 Lai infected CEM-SS cells.; format: functional
Method in brief: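 SI = CC50/IC50. CC50 came from MTT viability (OD 540 nm) of uninfected CEM-SS cells. IC50 came from reverse transcriptase activity of virus released after 5 days from HIV-1 Lai–infected CEM-SS cells. Both values were taken from median effect plots.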

[8] = Resistance Index (RI) refers to the ratio of the [IC50 (P388/CPT5)] / IC50 P388.; format: functional
Method in brief: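 Ratio of IC50 in P388/CPT5 cells to IC50 in P388 cells. Both IC50 values came from 96 h drug exposure at 37 °C with neutral red viability readout.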

CEM-SS [9] = experiment: Cytotoxicity against uninfected CEM-SS cells; settings: Homo sapiens
[10] = tested on: DNA topoisomerase 1 (Bos taurus); experiment: Minimum inhibitory concentration against DNA topoisomerase I
Bacillus cereus [11] = experiment: Antimicrobial activity against gram-positive Bacillus cereusATCC 14579 was determined by antibiogram test.++ means growth inhibition zone was 8-9 mm.; format: functional, organism-based; settings: ATCC 14579; method in brief: as §1
Streptomyces chartreusis [12] = experiment: Antimicrobial activity against gram-positive […] chartreusis NRRL 11407 was determined by antibiogram test.++ means growth inhibition zone was 8-9 mm.; format: functional, organism-based
CEM-SS [13] = experiment: Cytotoxicity against HIV-1 Lai infected CEM-SS cells; format: functional; settings: Homo sapiens, in the assay text read “uninfected CEM-SS cells” for “HIV-1 Lai infected CEM-SS cells”
Method in brief: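 Uninfected CEM-SS cells were incubated in parallel with a range of compound concentrations. Viability was read by MTT reduction to formazan (OD 540 nm). CC50 is the concentration reducing viability by 50%, derived with the median-effect program.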

Protein kinase C (PKC) [14] = experiment: as §3; format: functional; method in brief: as §4
Streptomyces chartreusis [15] = experiment: Antimicrobial activity against gram-positive […] chartreusis NRRL 11407 was determined by antibiogram test.+++ means growth inhibition zone was 10-12 mm.; format: functional, organism-based
Bacillus cereus [16] = experiment: Antimicrobial activity against gram-positive Bacillus cereusATCC 14579 was determined by antibiogram test.+ means growth inhibition zone was 7-8 mm.; format: functional, organism-based; settings: ATCC 14579; method in brief: as §1

| Compound | MIC (Bacillus cereus [1]) [µM] | Antimicrobial activity (Bacillus cereus [2]) | IC50 (CEM-SS [3]) [nM] | DeltaTm (Nucleic Acid) | IC50 (P388 [4]) [nM] | IC50 (P388 [5]) [nM] | IC50 (Protein kinase C (PKC) [6]) [nM] | Selectivity index [7] | Resistance index [8] | CC50 (CEM-SS [9]) [nM] | MIC [10] [µM] | Antimicrobial activity (Bacillus cereus [11]) | Antimicrobial activity (Streptomyces chartreusis [12]) | CC50 (CEM-SS [13]) [nM] | IC50 (Protein kinase C (PKC) [14]) [nM] | Antimicrobial activity (Streptomyces chartreusis [15]) | Antimicrobial activity (Bacillus cereus [16]) |
| --- | --- | --- | --- | --- | --- | --- | --- | --- | --- | --- | --- | --- | --- | --- | --- | --- | --- |
| COC1C(COC(=O)CBr)OC(n2c3c(Cl)cccc3c3c4c(c5c6cccc(Cl)c6[nH]c5c32)C(=O)NC4=O)C(O)C1O (stereo not given) | > 72 | inactive | 330 | 0.5 | 430 | 4300 | 101000 | 4.4 | 10 | 1450 | 1.45 (≈ 1 µg/mL) | – | – | – | – | – | – |
| COC1C(CO)OC(n2c3ccccc3c3c4c(c5c6ccccc6[nH]c5c32)C(=O)NC4=O)C(O)C1OC(=O)CBr (stereo not given) | 5.02 (≈ 3.12 µg/mL) | – | 150 | 3.2 | 160 | 3200 | > 161000 | 2.9 | 20 | – | 1.61 (≈ 1 µg/mL) | Active | Partially active | 440 | – | – | – |
| COC1C(CO)OC(n2c3ccccc3c3c4c(c5c6ccccc6[nH]c5c32)C(=O)N(CCCCOC(=O)CBr)C4=O)C(O)C1O (stereo not given) | > 72 | inactive | 500 | 0 | 1940 | > 14400 | > 144000 | 1.1 | > 7.4 | – | 1.44 (≈ 1 µg/mL) | – | – | 570 | – | – | – |
| CO[C@H]1[C@H](O)[C@@H](O)[C@H](n2c3c(Cl)cccc3c3c4c(c5c6cccc(Cl)c6[nH]c5c32)C(=O)NC4=O)O[C@@H]1CO [REBECCAMYCIN] | 10.9 (≈ 6.22 µg/mL) | – | – | 0 | – | 10500 | > 175000 | 2 | 8.6 | – | – | Active | Partially active | – | – | – | – |
| COC1C(CO)OC(n2c3c(Cl)cccc3c3c4c(c5c6cccc(Cl)c6[nH]c5c32)C(=O)NC4=O)C(OC(C)=O)C1O (stereo not given) | > 81 | – | 1400 | 0.5 | 480 | 3300 | – | – | 6.7 | 1200 | > 16 | – | – | – | > 163000 | – | – |
| CO[C@H]1[C@H](O)[C@@H](O)[C@H](n2c3ccccc3c3c4c(c5c6ccccc6[nH]c5c32)C(=O)NC4=O)O[C@@H]1CO | > 100 | – | – | 4.1 | – | > 20000 | > 142000 | 5.6 | > 28 | – | – | – | – | 900 | – | – | – |
| COC1C(CO)OC(n2c3ccccc3c3c4c(c5c6ccccc6[nH]c5c32)C(=O)NC4=O)C(OC(=O)CBr)C1O (stereo not given) | 5.02 (≈ 3.12 µg/mL) | – | 120 | 3.7 | 480 | 5000 | > 162000 | 3.8 | 10.4 | – | 1.59 (≈ 0.99 µg/mL) | Active | Partially active | 460 | – | – | – |
| COC1C(CO)OC(n2c3ccccc3c3c4c(c5c6ccccc6[nH]c5c32)C(=O)NC4=O)C(OC(C)=O)C1O (stereo not given) | 46 (≈ 25 µg/mL) | +/- | – | – | 550 | 4600 | – | – | 8.3 | – | 18 (≈ 9.78 µg/mL) | – | – | – | – | growth inhibition zone was 10-12 mm | – |
| COC1C(CO)OC(n2c3c(Cl)cccc3c3c4c(c5c6cccc(Cl)c6[nH]c5c32)C(=O)NC4=O)C(OC(=O)CBr)C1O (stereo not given) | 1.81 (≈ 1.25 µg/mL) | – | 980 | 0.5 | 260 | 940 | 24000 | 2.3 | 2.5 | – | > 14 | Active | – | 2300 | – | – | – |
| COC1C(CO)OC(n2c3c(Cl)cccc3c3c4c(c5c6cccc(Cl)c6[nH]c5c32)C(=O)N(CC(=O)CCl)C4=O)C(O)C1O (stereo not given) | 4.72 (≈ 3.12 µg/mL) | – | 450 | 1.2 | 240 | 3500 | > 151000 | 2.7 | 15 | 1200 | 1.14 (≈ 0.753 µg/mL) | – | – | – | – | Active | Partially active |
